From ChEMBL document CHEMBL2311257, “Synthesis and antioxidant activity of thymol and carvacrol based Schiff bases” (Bioorg Med Chem Lett, 2013) come the findings set out here.

Common to all, as to assay type: functional
The subject of assay [1] is Radical scavenging activity. Nature of the assay: Antioxidant activity assessed as DPPH radical scavenging activity in ethanol solution at 50 ug/mL. The essentials: (§1)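 Compound dissolved in ethanol, then ethanolic DPPH added. Incubated 30 min in the dark. DPPH decrease read as absorbance at 517 nm against an ethanol blank, with ascorbic acid as reference. % activity = [(A0 − Ai)/A0] × 100, where A0 is absorbance without compound and Ai with compound. IC50 taken from activity across concentrations.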

The subject of assay [2] is Radical scavenging activity. Briefly: Antioxidant activity assessed as DPPH radical scavenging activity in ethanol solution at 100 ug/mL. The gist of the method: as §1
Assay [3] has as its system Radical scavenging activity. Nature of the assay: Antioxidant activity assessed as DPPH radical scavenging activity in ethanol solution at 25 ug/mL. The essentials: as §1
On the technique in general: The DPPH test is a chemical assay of radical scavenging.

In assay [4] the test system is Radical scavenging activity. Briefly: Antioxidant activity assessed as DPPH radical scavenging activity in ethanol solution at 5 ug/mL. The essentials:
as §1

For assay [5], the system named is Radical scavenging activity. Nature of the assay: Antioxidant activity assessed as DPPH radical scavenging activity in ethanol solution at 10 ug/mL. The essentials: as §1
Assay [6] relates to Radical scavenging activity. Nature of the assay: Antioxidant activity assessed as DPPH radical scavenging activity in ethanol solution. The gist of the method: as §1

The IC50 is the point on the concentration scale where inhibition reaches its midpoint.

In brackets after ≈: the same amount, converted by molar mass.

For `Cc1cc(/N=C/c2ccc3c(c2)OCO3)c(C(C)C)cc1O`, the Activity was determined as 77.5% in assay [1]; 88.8% in assay [2]; 68.6% in assay [3]; 28.8% in assay [4]; 45.4% in assay [5]. Further, in assay [6], the half-maximal inhibitory concentration (IC50) amounted to 16.58 µg/mL (≈ 55.8 µM).

Turning to `Cc1cc(O)c(C(C)C)cc1/N=C/c1ccc(C(C)C)cc1`, the Activity in assay [1] was 70.5%; in assay [2], 82.6%; in assay [3], 67.5%; in assay [4] it was 24.5%; in assay [5] it was 50.8%. In addition, the IC50 in assay [6] was found to be 18.66 µg/mL (≈ 63.2 µM).

For `Cc1cc(O)c(C(C)(C)C)cc1/N=C/c1ccccc1`, the Activity in assay [1] was 75.7%; in assay [2] it was 87%; in assay [3] it was 61.1%; in assay [4], 28%; in assay [5] it was 49.6%. In addition, the IC50 in assay [6] is 18.6 µg/mL (≈ 69.6 µM).

As for `Cc1cc(O)c(C(C)C)cc1/N=C/c1ccccc1`, the Activity in assay [1] amounted to 77.9%; in assay [2], 83.8%; in assay [3], 60.6%; in assay [4], 31.6%; in assay [5] it was 45.2%. Moreover, the concentration for half-maximal inhibition (IC50) in assay [6] stood at 18.55 µg/mL (≈ 73.2 µM).

Regarding `Cc1cc(O)c(C(C)C)cc1/N=C/c1ccc(Cl)cc1`, the Activity in assay [1] stood at 74.1%; in assay [2] it was 79.8%; in assay [3], 63.8%; in assay [4], 22.4%; in assay [5], 44.7%. For the same molecule, in assay [6], the concentration for half-maximal inhibition (IC50) worked out at 24.11 µg/mL (≈ 83.8 µM).

On to `Cc1cc(O)c(C(C)C)cc1/N=C/c1ccc(C(C)(C)C)cc1`, for which the Activity in assay [1] is 73.5%; in assay [2], 83.8%; in assay [3] it was 66.2%; in assay [4], 23.6%; in assay [5], 51.6%. Besides, the IC50 in assay [6] was determined as 18.37 µg/mL (≈ 59.4 µM).

As for `CCCc1ccc(/C=N/c2cc(C(C)(C)C)c(O)cc2C)cc1`, the Activity in assay [1] amounted to 70.8%; in assay [2], 84%; in assay [3], 62.9%; in assay [4], 28.6%; in assay [5], 45.8%. For the same molecule, the IC50 in assay [6] was 21.12 µg/mL (≈ 68.2 µM).

Regarding `Cc1ccc(/C=N/c2cc(C(C)C)c(O)cc2C)cc1`, the Activity came to 71.4% in assay [1]; 75.1% in assay [2]; 64.7% in assay [3]; 27.3% in assay [4]; 45% in assay [5]. For the same molecule, the IC50 in assay [6] turned out to be 21.89 µg/mL (≈ 81.9 µM).

Take `Cc1cc(O)c(C(C)(C)C)cc1/N=C/c1ccc(C(C)C)cc1`: the Activity amounted to 74% in assay [1]; 86.4% in assay [2]; 64% in assay [3]; 28.7% in assay [4]; 45.9% in assay [5]. In addition, the half-maximal inhibitory concentration (IC50) in assay [6] was found to be 19.42 µg/mL (≈ 62.8 µM).

As to `Cc1cc(O)c(C(C)C)cc1/N=C/c1ccc([N+](=O)[O-])cc1`, the Activity in assay [1] turned out to be 50.9%; in assay [2] it was 65.3%; in assay [3] it was 36.2%; in assay [4], 10.3%; in assay [5], 17.6%. Also, in assay [6], the half-maximal inhibitory concentration (IC50) came out at 63.03 µg/mL (≈ 211 µM).

Turning to `Cc1cc(O)c(C(C)C)cc1/N=C/c1ccc(Br)cc1`, the Activity in assay [1] amounted to 72.5%; in assay [2] it was 80.9%; in assay [3], 60%; in assay [4], 27.7%; in assay [5], 46.9%. Besides, the IC50 in assay [6] turned out to be 22.05 µg/mL (≈ 66.4 µM).

On to `Cc1cc(/N=C/c2cccnc2)c(C(C)C)cc1O`, for which the Activity in assay [1] was found to be 71.1%; in assay [2] it was 73.8%; in assay [3], 61.9%; in assay [4] it was 21.8%; in assay [5], 34.2%. In assay [6], the 50% inhibitory concentration (IC50) was 32.76 µg/mL (≈ 129 µM).

Regarding `Cc1ccc(C(C)(C)C)c(O)c1`, the Activity in assay [1] came to 19.6%; in assay [2] it was 28.6%; in assay [3] it was 11.3%; in assay [4] it was 3.29%; in assay [5], 4.69%. Also, the IC50 in assay [6] was found to be 173.95 µg/mL (≈ 1060 µM).

For the molecule `CCCc1ccc(/C=N/c2cc(C(C)C)c(O)cc2C)cc1`, the Activity in assay [1] was found to be 69.2%; in assay [2], 72.5%; in assay [3], 65.5%; in assay [4] it was 25.1%; in assay [5], 50.7%. Besides, in assay [6], the half-maximal inhibitory concentration (IC50) amounted to 20.16 µg/mL (≈ 68.2 µM).

In the case of `Cc1cc(/N=C/c2ccccc2)c(C(C)C)cc1O`, the Activity in assay [1] is 75%; in assay [2] it was 82.5%; in assay [3], 63.1%; in assay [4] it was 24.6%; in assay [5], 45.4%. Moreover, the 50% inhibitory concentration (IC50) in assay [6] is 22.26 µg/mL (≈ 87.9 µM).

With `Cc1cc(/N=C/c2ccc(Cl)cc2)c(C(C)C)cc1O`, the Activity in assay [1] came to 68%; in assay [2], 75.6%; in assay [3] it was 59.6%; in assay [4] it was 27.8%; in assay [5], 47.3%. For the same molecule, the concentration for half-maximal inhibition (IC50) in assay [6] worked out at 24.29 µg/mL (≈ 84.4 µM).

Consider `Cc1ccc(C(C)C)cc1O` [CARVACROL], for which the Activity is 27.4% in assay [1]; 37.4% in assay [2]; 18.4% in assay [3]; 5.17% in assay [4]; 9.91% in assay [5]. Further, the half-maximal inhibitory concentration (IC50) in assay [6] is 131.24 µg/mL (≈ 874 µM).

Consider `CCc1ccc(/C=N/c2cc(C(C)(C)C)c(O)cc2C)cc1`, for which the Activity in assay [1] came to 72.4%; in assay [2], 80.9%; in assay [3], 56.3%; in assay [4], 27.1%; in assay [5] it was 47.2%. Further, in assay [6], the IC50 turned out to be 24.04 µg/mL (≈ 81.4 µM).

`Cc1cc(O)c(C(C)(C)C)cc1/N=C/c1cccnc1`: the Activity is 70.3% in assay [1]; 78.3% in assay [2]; 54.5% in assay [3]; 20.1% in assay [4]; 37.6% in assay [5]. In addition, the half-inhibitory concentration (IC50) in assay [6] amounted to 34.03 µg/mL (≈ 127 µM).

Regarding `Cc1cc(O)c(C(C)C)cc1/N=C/c1cccnc1`, the Activity was determined as 68.2% in assay [1]; 79% in assay [2]; 48% in assay [3]; 16.5% in assay [4]; 38.9% in assay [5]. Moreover, the IC50 in assay [6] came out at 37.8 µg/mL (≈ 149 µM).

Take `Cc1cc(O)c(C(C)(C)C)cc1/N=C/c1ccc(F)cc1`: the Activity is 72% in assay [1]; 75.3% in assay [2]; 57% in assay [3]; 28.5% in assay [4]; 41.8% in assay [5]. Further, the IC50 in assay [6] was determined as 26.96 µg/mL (≈ 94.5 µM).

As to `CCCc1ccc(/C=N/c2cc(C)c(O)cc2C(C)C)cc1`, the Activity in assay [1] was found to be 76.6%; in assay [2] it was 84.7%; in assay [3] it was 63.9%; in assay [4], 23.9%; in assay [5] it was 44.6%. Further, the half-inhibitory concentration (IC50) in assay [6] was 22.03 µg/mL (≈ 74.6 µM).

In the case of `CCc1ccc(/C=N/c2cc(C(C)C)c(O)cc2C)cc1`, the Activity in assay [1] was 72.4%; in assay [2], 77%; in assay [3], 64.7%; in assay [4] it was 28.8%; in assay [5] it was 43%. For the same molecule, the concentration for half-maximal inhibition (IC50) in assay [6] worked out at 21.62 µg/mL (≈ 76.8 µM).

Take `Cc1cc(/N=C/c2ccc(Br)cc2)c(C(C)C)cc1O`: the Activity was 64.5% in assay [1]; 79.9% in assay [2]; 63.1% in assay [3]; 28.8% in assay [4]; 45.4% in assay [5]. The IC50 in assay [6] is 23.77 µg/mL (≈ 71.5 µM).
